The record followed here is ChEMBL document CHEMBL1141246, “Transformations of manool. tri- and tetracyclic norditerpenoids with in vitro activity against Plasmodium falciparum” (J Nat Prod, 2007).

Values after ≈ are worked out from the molar mass of the structure shown.

One series has as its system Plasmodium falciparum. Kind of series: Antiparasitic activity against Plasmodium falciparum 3D7 after 48 hrs. The settings on record: 3D7, 48 h. In kind it is functional, organism-based. Summed up:
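P. falciparum 3D7 cultures diluted with fresh medium and erythrocytes to 2% parasitemia, 2% hematocrit. Serial compound dilutions added and plates held 48 h at 37 °C. Viability read as parasite lactate dehydrogenase activity, relative to solvent controls with 0.5% DMSO.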

A short description of series [1]: Effect on erythrocyte shape in human erythrocytes assessed as stomatocytes at 100 ug/mL after 48 hrs. It counts as ADME, cell-based. A digest of the protocol: (§1)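 Fresh erythrocytes at 2% hematocrit incubated 48 h in parasite culture medium alone or with compound. Suspensions then wet-mounted under coverslips and examined at once by phase-contrast microscopy with a 100× oil objective; Giemsa-stained thin smears were also examined. Percent stomatocytes, echinocytes and knizocytes scored using shape definitions of Lim et al.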

Series [2] can be described thus: Hemolytic activity in human erythrocytes at 100 ug/mL after 48 hrs relative to 0.2% saponin. It counts as ADME, cell-based, Erythrocyte. The settings on record: read-out: Activity. A digest of the protocol: (§2)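 Uninfected normal erythrocytes at 2% hematocrit incubated 48 h with compound dilutions in duplicate plates. Cells pelleted at 200g for 3 min, and hemoglobin in the supernatant read by absorbance at 405 nm. Percent hemolysis calculated against 0.2% saponin.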

Series [3] can be described thus: Effect on erythrocyte shape in human erythrocytes assessed as echinocytes at 100 ug/mL after 48 hrs. In kind it is ADME, cell-based. A digest of the protocol: as §1
The nature of series [4]: Effect on erythrocyte shape in human erythrocytes assessed as stomatocytes at 50 ug/mL after 48 hrs. It counts as ADME, cell-based. Summed up:
as §1

Series [5] in a line: Effect on erythrocyte shape in human erythrocytes assessed as echinocytes at 50 ug/mL after 48 hrs. It counts as ADME, cell-based. A digest of the protocol: as §1
A short description of series [6]: Hemolytic activity in human erythrocytes at 200 ug/mL after 48 hrs relative to 0.2% saponin. The settings on record: read-out: Activity. In kind it is ADME, cell-based, Erythrocyte. Summed up: as §2
The nature of series [7]: Effect on erythrocyte shape in human erythrocytes assessed as […] and stomatocytes at 100 ug/mL after 48 hrs. In kind it is ADME, cell-based. Summed up: as §1

`C=C[C@]1(C)C=C2CC[C@H]3C(C)(CO)[C@@H](O)CC[C@]3(C)[C@H]2CC1` (stereo partly specified): in the series with Plasmodium falciparum, inhibition was half-maximal at 7 µg/mL (≈ 23 µM) (IC50).
In the case of `CCO[C@@]12CC[C@H]3[C@@](CC[C@H]4C(C)(C)CCC[C@@]43C)(C1)OC(=O)C2`, the Activity in series [1] was found to be 0%; in series [3], 9%; in series [4], 1%; in series [5], 2%. Besides, the hemolysis at 48 h, 100 ug/mL in series [2] was 0%. The compound further yielded an IC50 with Plasmodium falciparum of 19.6 µg/mL (≈ 58.6 µM). The hemolysis at 48 h, 200 ug/mL in series [6] worked out at 0%.
Consider `CC1(C)CCC[C@@]2(C)[C@H]1CC[C@@]1(O)CC(CCO)CC[C@@H]12` (stereo partly specified), for which the Activity in series [1] worked out at 3%; in series [3], 2%; in series [4], 1%; in series [5] it was 3%. In series [2], the hemolysis at 48 h, 100 ug/mL was 0%. The compound also displayed an IC50 with Plasmodium falciparum of 13.3 µg/mL (≈ 45.2 µM). The hemolysis at 48 h, 200 ug/mL in series [6] was found to be 5%.
`C=C[C@@]1(C)CCC2=C(C1)C(=O)C[C@H]1C(C)(CO)[C@@H](O)CC[C@]21C` (stereo partly specified) registered an IC50 with Plasmodium falciparum of 7 µg/mL (≈ 22 µM).
Turning to `C=C[C@@]1(O)CC[C@H]2[C@@](O)(CC[C@H]3C(C)(C)CCC[C@@]32C)C1`, the Activity in series [1] turned out to be 1%; in series [3] it was 2%; in series [4], 1%; in series [5] it was 3%. Moreover, the hemolysis at 48 h, 100 ug/mL in series [2] was 0.6%. This compound also came in with an IC50 in the series with Plasmodium falciparum of 10.7 µg/mL (≈ 36.6 µM). Also, the hemolysis at 48 h, 200 ug/mL in series [6] was determined as 0.2%.
`C=C[C@@]1(C)CCC2=C(CC[C@H]3C(C)(C)[C@@H](O)CC[C@]23C)C1`: the IC50 in the series on Plasmodium falciparum was 7 µg/mL (≈ 24.3 µM).
Consider `CC1(C)CCC[C@@]2(C)[C@H]1CC[C@@]1(O)C/C(=C\CO)CC[C@@H]12`, for which the Activity in series [1] was determined as 64%; in series [3], 0%; in series [4] it was 5%; in series [5] it was 1%. The hemolysis at 48 h, 100 ug/mL in series [2] turned out to be 2%. Besides, the IC50 with Plasmodium falciparum was 10.6 µg/mL (≈ 36.2 µM). Further, in series [6], the hemolysis at 48 h, 200 ug/mL was determined as 102%.
For `CCOC(=O)/C=C1/CC[C@H]2[C@@](O)(CC[C@H]3C(C)(C)CCC[C@@]32C)C1`, the Activity in series [7] was 17%; in series [3] it was 0%; in series [4] it was 11%; in series [5] it was 0%. Moreover, in series [2], the hemolysis at 48 h, 100 ug/mL is 9%. The IC50 with Plasmodium falciparum was determined as 3.9 µg/mL (≈ 11.7 µM). For the same compound, the hemolysis at 48 h, 200 ug/mL in series [6] is 34%.
As to `CCOC(=O)/C=C1\CC[C@H]2[C@@](O)(CC[C@H]3C(C)(C)CCC[C@@]32C)C1`, the Activity in series [1] amounted to 8%; in series [3], 0%; in series [4] it was 2%; in series [5], 2%. Besides, the hemolysis at 48 h, 100 ug/mL in series [2] was found to be 3%. In the series on Plasmodium falciparum, this compound yielded an IC50 of 5.7 µg/mL (≈ 17 µM). Besides, in series [6], the hemolysis at 48 h, 200 ug/mL came to 17%.
In the series on Plasmodium falciparum, `C=C[C@@]1(C)CCC2[C@@](O)(CC[C@H]3C(C)(C)[C@@H](O)CC[C@]23C)C1` (stereo partly specified) came in with an IC50 of 7 µg/mL (≈ 22.8 µM).

By IC50 is commonly meant the concentration that inhibits the measured activity by half.
